The values that follow come from ChEMBL document CHEMBL1138049, “Evaluation of small-molecule modulators of the luteinizing hormone/choriogonadotropin and thyroid stimulating hormone receptors: structure-activity relationships and selective binding patterns” (J Med Chem, 2006).

Sequence of Thyrotropin receptor (Homo sapiens) (P16473 whole entry): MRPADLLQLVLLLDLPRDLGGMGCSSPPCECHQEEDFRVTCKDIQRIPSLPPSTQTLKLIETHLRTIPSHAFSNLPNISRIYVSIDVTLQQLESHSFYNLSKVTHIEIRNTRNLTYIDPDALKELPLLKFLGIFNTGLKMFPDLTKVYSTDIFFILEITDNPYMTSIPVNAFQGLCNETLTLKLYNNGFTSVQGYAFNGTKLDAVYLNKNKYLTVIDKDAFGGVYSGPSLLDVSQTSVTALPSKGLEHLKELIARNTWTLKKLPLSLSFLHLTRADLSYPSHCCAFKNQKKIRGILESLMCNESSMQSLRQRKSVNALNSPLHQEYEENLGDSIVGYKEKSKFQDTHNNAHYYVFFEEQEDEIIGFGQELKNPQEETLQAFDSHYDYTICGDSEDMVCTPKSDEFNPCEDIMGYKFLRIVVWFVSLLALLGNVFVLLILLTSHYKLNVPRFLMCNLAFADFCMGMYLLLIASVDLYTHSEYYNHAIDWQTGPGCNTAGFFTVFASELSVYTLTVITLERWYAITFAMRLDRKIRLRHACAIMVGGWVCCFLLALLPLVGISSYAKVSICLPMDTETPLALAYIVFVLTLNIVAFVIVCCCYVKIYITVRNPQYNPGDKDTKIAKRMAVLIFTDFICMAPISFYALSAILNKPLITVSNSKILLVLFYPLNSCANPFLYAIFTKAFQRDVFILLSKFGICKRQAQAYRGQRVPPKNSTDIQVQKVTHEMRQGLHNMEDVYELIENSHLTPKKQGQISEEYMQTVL
Sequence of Lutropin-choriogonadotropic hormone receptor (Homo sapiens) (P22888 whole entry): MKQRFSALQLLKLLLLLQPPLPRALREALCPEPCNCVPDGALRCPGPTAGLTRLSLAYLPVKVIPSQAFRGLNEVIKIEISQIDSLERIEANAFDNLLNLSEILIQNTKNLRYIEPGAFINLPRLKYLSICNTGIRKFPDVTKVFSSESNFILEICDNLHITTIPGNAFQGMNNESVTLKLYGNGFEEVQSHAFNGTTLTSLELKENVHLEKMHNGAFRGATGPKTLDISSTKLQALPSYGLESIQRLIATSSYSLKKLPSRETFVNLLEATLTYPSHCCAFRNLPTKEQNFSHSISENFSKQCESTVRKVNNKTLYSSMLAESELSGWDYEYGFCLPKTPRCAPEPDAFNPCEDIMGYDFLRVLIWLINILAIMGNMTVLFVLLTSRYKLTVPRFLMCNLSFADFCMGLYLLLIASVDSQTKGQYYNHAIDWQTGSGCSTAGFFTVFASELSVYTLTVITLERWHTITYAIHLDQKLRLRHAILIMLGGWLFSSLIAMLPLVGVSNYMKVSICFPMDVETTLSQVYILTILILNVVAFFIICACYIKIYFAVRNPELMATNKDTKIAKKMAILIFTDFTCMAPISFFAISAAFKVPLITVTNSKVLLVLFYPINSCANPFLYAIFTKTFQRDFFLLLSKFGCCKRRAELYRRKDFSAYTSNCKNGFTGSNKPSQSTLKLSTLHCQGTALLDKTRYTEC

In one test the target is Lutropin-choriogonadotropic hormone receptor (Homo sapiens) (UniProt P22888). The test can be described thus: Agonist activity at LHCGR expressed in HEK293 EM cells measured by intracellular cAMP accumulation relative to LH. The class given is functional, cell-based. Summed up:
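Human LHCGR stably expressed in HEK 293 EM cells, cultured 48 h, then incubated 1 h in serum-free DMEM with 1 mM IBMX and compound (0-100 µM) at 5% CO₂. Cells were lysed and cAMP measured by enzyme immunoassay. […] Efficacy is % of maximal response to human LH (1000 ng/ml). Two independent experiments, each in duplicate.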
`COc1cccc(-c2nc(SC)nc3sc(C(=O)NCCc4ccccc4)c(N)c23)c1`: the Efficacy was found to be 25.6%.

With `COc1cccc(-c2nc(SC)nc3sc(C(=O)NCc4ccccc4)c(N)c23)c1`, the Efficacy was determined as 7.8%.

In turn, `COc1cccc(-c2nc(SC)nc3sc(C(=O)NCC#N)c(N)c23)c1` yielded an Efficacy of 20.3%.

On to `COc1cccc(-c2nc(SC)nc3sc(C(=O)NNC(=O)OC(C)(C)C)c(N)c23)c1`, for which the Efficacy worked out at 2.4%.

`CCOC(=O)c1sc2nc(SC)nc(-c3cccc(OC)c3)c2c1N`: the Efficacy amounted to 4.2%.

Consider `COc1cccc(-c2nc(SC)nc3sc(C(=O)NC(C)(C)C)c(N)c23)c1`, for which the Efficacy is 45.8%.

For the compound `COc1cccc(-c2nc(SC)nc3sc(C(=O)OC(C)(C)C)c(N)c23)c1`, the Efficacy worked out at 23.8%.

Take `CCNC(=O)c1sc2nc(SC)nc(-c3cccc(OC)c3)c2c1N`: the Efficacy came to 26.9%.

In turn, `COc1cccc(-c2nc(SC)nc3sc(C(=O)N(C)C(C)(C)C)c(N)c23)c1` gave an Efficacy of 47.8%.

The compound `COc1cccc(-c2nc(SC)nc3sc(C(=O)N(C)C)c(N)c23)c1` returned an Efficacy of 11%.

Compound `CSc1nc(-c2cccc(O)c2)c2c(N)c(C(=O)NC(C)(C)C)sc2n1` displayed an Efficacy of 63.9%.

As to `COc1cccc(-c2nc(SC)nc3sc(C(=O)NC(C)(C)C)c(N)c23)c1F`, the Efficacy came to 46.3%.

Compound `COc1cccc(-c2nc(SC)nc3sc(C(=O)NNC(C)(C)C)c(N)c23)c1` returned an Efficacy of 6%.

Compound `COc1cccc(-c2nc(SC)nc3sc(C(=O)NCCO)c(N)c23)c1` showed an Efficacy of 20.5%.

As to `COc1cccc(-c2nc(SC)nc3sc(C(=O)NN)c(N)c23)c1`, the Efficacy was 8.5%.

`COc1cccc(-c2nc(SC)nc3sc(C(=O)NC(C)(C)C)c(N)c23)c1OC` yielded an Efficacy of 50.1%.

Another test deals with Thyrotropin receptor (Homo sapiens) (UniProt P16473). The test can be described thus: Agonist activity at TSHR expressed in HEK293 EM cells measured by intracellular cAMP accumulation relative to TSH. The class given is functional, cell-based. Summed up:
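Human TSHR stably expressed in HEK 293 EM cells, cultured 48 h, then incubated 1 h in serum-free DMEM with 1 mM IBMX and compound (0-100 µM) at 5% CO₂. Lysates assayed for cAMP by enzyme immunoassay. […] Maximal response expressed as % of bovine TSH response, reference 100 mU/mL. Two independent experiments in duplicate.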
Background: Cyclic AMP is a second messenger, typically raised through Gs and lowered through Gi signalling.
Consider `COc1cccc(-c2nc(SC)nc3sc(C(=O)NCCc4ccccc4)c(N)c23)c1`, for which the Efficacy was determined as 4.3%.

Compound `COc1cccc(-c2nc(SC)nc3sc(C(=O)NCc4ccccc4)c(N)c23)c1` showed an Efficacy of 3%.

Compound `COc1cccc(-c2nc(SC)nc3sc(C(=O)NCC#N)c(N)c23)c1` displayed an Efficacy of 3.6%.

For the compound `COc1cccc(-c2nc(SC)nc3sc(C(=O)NNC(=O)OC(C)(C)C)c(N)c23)c1`, the Efficacy turned out to be 1.9%.

Turning to `CCOC(=O)c1sc2nc(SC)nc(-c3cccc(OC)c3)c2c1N`, the Efficacy stood at 1.5%.

Compound `COc1cccc(-c2nc(SC)nc3sc(C(=O)NC(C)(C)C)c(N)c23)c1` had an Efficacy of 23.4%.

`CCNC(=O)c1sc2nc(SC)nc(-c3cccc(OC)c3)c2c1N` had an Efficacy of 2.3%.

On to `COc1cccc(-c2nc(SC)nc3sc(C(=O)N(C)C(C)(C)C)c(N)c23)c1`, for which the Efficacy worked out at 3.6%.

With `COc1cccc(-c2nc(SC)nc3sc(C(=O)N(C)C)c(N)c23)c1`, the Efficacy was found to be 4%.

With `CSc1nc(-c2cccc(F)c2)c2c(N)c(C(=O)NC(C)(C)C)sc2n1`, the Efficacy turned out to be 8.1%.

In turn, `CSc1nc(-c2cccc(O)c2)c2c(N)c(C(=O)NC(C)(C)C)sc2n1` registered an Efficacy of 11.2%.

For the compound `COc1cccc(-c2nc(SC)nc3sc(C(=O)NNC(C)(C)C)c(N)c23)c1`, the Efficacy came to 6.4%.

On to `COc1cccc(-c2nc(SC)nc3sc(C(=O)NCCO)c(N)c23)c1`, for which the Efficacy was found to be 2.9%.

Regarding `COc1cccc(-c2nc(SC)nc3sc(C(=O)NN)c(N)c23)c1`, the Efficacy was 6.1%.

In the case of `COc1cccc(-c2nc(SC)nc3sc(C(=O)NC(C)(C)C)c(N)c23)c1OC`, the Efficacy worked out at 3%.
